This is an account of results in ChEMBL document CHEMBL2412965, “Macrocyclic biphenyl tetraoxazoles: synthesis, evaluation as G-quadruplex stabilizers and cytotoxic activity” (Bioorg Med Chem, 2013).

The nature of data set [1]: Cytotoxicity against human KBH5.0 cells overexpressing BCRP after 4 days by MTT assay. The class given is functional, cell-based. As to conditions: KBH5.0 cell, 96 h. The essentials:
(§1)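 Cells were grown in suspension in RPMI with 10% heat-inactivated FBS, 2 mM L-glutamine, penicillin and streptomycin at 37 °C, 5% CO2. Drug exposure was continuous for 4 days across a concentration range, with a drug-free control. IC50 came from at least two experiments in six replicate wells.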
(Tetrazolium dyes change colour on reduction, which living cells bring about.)

The nature of data set [2]: Cytotoxicity against human KBV1 cells overexpressing MDR1 after 4 days by MTT assay. The class given is functional, cell-based. Particulars: KB-V1, 96 h. An outline of the steps:
as §1

The nature of data set [3]: Cytotoxicity against human RPMI8402 cells after 4 days by MTT assay. The class given is functional, cell-based. As to conditions: RPMI 8402, 96 h.
The nature of data set [4]: Cytotoxicity against wild type human KB-3-1 cells after 4 days by MTT assay. The data set is classed as functional, cell-based. Particulars: KB 3-1, 96 h. The essentials:
as §1

Data set [5] has as its system Salmonidae. The experiment in a line: Binding affinity to salmon testes duplex DNA assessed as thermal transition temperature at 15 uM preincubated for 5 mins at 90 degC followed by cooling at room temperature measured after 4 hrs by UV spectrophotometric analysis in presence of 150 mM K+ (reference value: 86.1 degC). The essentials:
(§2)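 Salmon testes duplex DNA melting with ligand at 15 μM in 1 cm quartz cells. Buffer was 10 mM potassium phosphate, pH 7.5, with KCl added to give 50 mM K+ (32 mM KCl) or 150 mM K+ (132 mM KCl). Absorbance was read at 260 nm, temperature raised in 0.5 °C increments with 1 min equilibration and 5 s averaging. Ttran was taken from the first-derivative maximum.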

The test system of data set [6] is Salmonidae. The experiment in a line: Binding affinity to salmon testes duplex DNA assessed as thermal transition temperature at 15 uM preincubated for 5 mins at 90 degC followed by cooling at room temperature measured after 4 hrs by UV spectrophotometric analysis in presence of 50 mM K+ (reference value: 78.2 degC). An outline of the steps:
as §2

For data set [7], the species on record is Homo sapiens. Briefly: Binding affinity to human d(TTAGGG)4 assessed as thermal transition temperature at 20 uM preincubated for 5 mins at 90 degC followed by cooling at room temperature measured after 4 hrs by UV spectrophotometric analysis in presence of 150 mM K+ (reference value: 63.1 degC). An outline of the steps:
(§3)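 UV melting of human telomeric d(TTAGGG)4 at 5 μM strand (120 μM nucleotide), with ligand at 20 μM. Before use, DNA was heated 5 min at 90 °C and cooled slowly to room temperature over 4 h. Buffer was 10 mM potassium phosphate, pH 7.5, with KCl added to give 50 mM K+ (32 mM KCl) or 150 mM K+ (132 mM KCl). Absorbance was read at 295 nm in 0.5 °C steps with 1 min equilibration. Ttran was taken from the first-derivative minimum.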

For data set [8], the species on record is Homo sapiens. The experiment in a line: Binding affinity to human d(TTAGGG)4 assessed as thermal transition temperature at 20 uM preincubated for 5 mins at 90 degC followed by cooling at room temperature measured after 4 hrs by UV spectrophotometric analysis in presence of 50 mM K+ (reference value: 55.3 degC). The essentials: as §3
The test system of data set [9] is Mus musculus. The experiment in a line: Toxicity in athymic nude NCr mouse xenografted with human MDA-MB-435 cells administered as ip for 3 times per week for 4 weeks measured 2 times per week during compound administration. The data set is classed as organism-based. As to conditions: in vivo, 672 h. For orientation: A xenograft is tissue or cells of one species grown in another, often human tumour cells in immunodeficient mice.

In data set [10] the test system is MDA-MB-435. The experiment in a line: Antitumor activity against human MDA-MB-435 cells xenografted in athymic nude NCr mouse assessed as tumor growth inhibition at 14 to 31 mg/kg, ip administered 3 times per week for 3 weeks followed by 42 mg/kg, ip dose for 3 times per week for last 10 days measured 2 times per week during compound administration relative to control. The data set is classed as functional.

The term IC50 denotes the concentration that gives 50% inhibition. Higher therefore signals a need for much substance. On to `CC(C)[C@@H]1NC(=O)c2coc(n2)-c2coc(n2)-c2coc(n2)[C@H](C(C)C)NC(=O)c2coc(n2)-c2coc(n2)-c2coc1n2` [HEXAOXAZOLE DIVALINE], for which the IC50 in [1] is 0.5 µM; in data set [2], above 10 µM; in data set [3], 0.41 µM; in data set [4] it was 0.3 µM.

On to `NCC[C@@H]1NC(=O)c2coc(n2)-c2coc(n2)-c2cccc(c2)-c2cccc(c2)-c2nc(co2)-c2nc(co2)CNC1=O`, for which the T in data set [5] turned out to be 87.1 °C; in data set [6], 81.1 °C; in data set [7] it was 77.7 °C; in data set [8], 68.2 °C. Also, the IC50 in [1] is above 10 µM; in data set [2] it was above 10 µM; in data set [3] it was 7 µM; in data set [4], 4 µM.

On to `CN(C)CC[C@@H]1NC(=O)c2coc(n2)-c2coc(n2)-c2cccc(c2)-c2cccc(c2)-c2nc(co2)-c2nc(co2)CNC1=O`, for which the T in [5] worked out at 86.7 °C; in data set [6], 79.1 °C; in [7], 73.7 °C; in data set [8] it was 63.7 °C. Also, the IC50 in [1] is above 10 µM; in data set [2], above 10 µM; in data set [3] it was 6.5 µM; in [4], 3.5 µM.

What is called T/C is the ratio of treated to control. Regarding `CC(C)[C@@H]1NC(=O)c2coc(n2)-c2coc(n2)-c2coc(n2)[C@H](CCN(C)C)NC(=O)c2coc(n2)-c2coc(n2)-c2coc1n2`, in data set [9], the Activity result is “<= 45 mg kg-1”. Moreover, the T/C in [10] is reported as 21.6%. For the same compound, the T in data set [5] was found to be 86.7 °C; in data set [6], 78.2 °C; in [7] it was 92.2 °C; in data set [8], 92.7 °C. Besides, the IC50 in data set [1] is 0.03 µM; in data set [2], 5 µM; in data set [3], 0.07 µM.

In the case of `CC(C)[C@@H]1NC(=O)c2coc(n2)-c2coc(n2)-c2cccc(c2)-c2cccc(c2)-c2nc(co2)-c2nc(co2)CNC1=O`, the T in [5] is 86.2 °C; in data set [6] it was 78.2 °C; in [7], 67.2 °C; in data set [8] it was 61.7 °C. The results for the IC50 in [1], in data set [2] and in [4] were 10 µM, 6.5 µM and 5 µM, respectively.

Consider `O=C1N[C@@H](Cc2ccccc2)C(=O)NCc2coc(n2)-c2coc(n2)-c2cccc(c2)-c2cccc(c2)-c2nc(co2)-c2nc1co2`, for which the T in data set [5] is 85.7 °C; in [6] it was 77.2 °C; in data set [7], 64.7 °C; in data set [8], 58.1 °C. In addition, the IC50 in data set [1], in [2], in [3] and in data set [4] was above 10 µM throughout.

In the case of `O=C1CNC(=O)c2coc(n2)-c2coc(n2)-c2cccc(c2)-c2cccc(c2)-c2nc(co2)-c2nc(co2)CN1`, the T in data set [5] is 86.7 °C; in [6], 78.2 °C; in [7], 67.3 °C; in [8], 60.1 °C. For the same compound, the IC50 in [1] was above 10 µM; in data set [2], above 10 µM; in [3], 2.5 µM; in data set [4], 2.3 µM.

As to `CN(C)CCc1cc2cc(c1)CNC(=O)c1coc(n1)-c1coc(n1)-c1cccc(n1)-c1nc(co1)-c1nc(co1)C(=O)NC2`, the T was found to be 86.8 °C in data set [5], 78.7 °C in data set [6], 91.2 °C in data set [7] and 91.2 °C in [8]. The IC50 in data set [1] is above 10 µM; in [2] it was above 10 µM; in [3], 0.18 µM; in data set [4] it was 0.04 µM.

For the compound `CC(C)(C)OC(=O)NCC[C@@H]1NC(=O)c2coc(n2)-c2coc(n2)-c2cccc(c2)-c2cccc(c2)-c2nc(co2)-c2nc(co2)CNC1=O`, the T in [5] is 86.5 °C; in [6] it was 78.3 °C; in [7] it was 64.2 °C; in data set [8], 57.7 °C. In addition, the IC50 was 6 µM in data set [1], above 10 µM in data set [2], 3.5 µM in [3] and above 10 µM in data set [4].

As to `CC(C)[C@@H]1NC(=O)c2coc(n2)-c2coc(n2)-c2coc(n2)C/C=C/c2coc(n2)-c2coc(n2)-c2coc1n2`, the T in [5] worked out at 86.2 °C; in data set [6] it was 78.2 °C; in data set [7] it was 93.2 °C; in data set [8] it was 92.2 °C. Besides, the IC50 in [1] is 0.04 µM; in data set [2], 3.3 µM; in data set [3], 0.03 µM.
